Results collected from several papers.
Protocols differ between the studies behind these lines.
Target: Serine/threonine-protein kinase Chk2 (CHEK2, Homo sapiens, UniProt O96017)

The remaining binding of `C[C@@]1(Cc2ccc(C#N)cc2)C(=O)N(c2cc(Cl)cc(Cl)c2)c2ncc(C(=O)NC3(c4nc(C5CCC5)no4)CC3)n21` is reported as 100% (cell-free assay, competition with immobilised ligand; 1 µM).
With `COc1cnc(Nc2cccc(S(N)(=O)=O)c2)nc1N1CCN(c2ccccc2)C(=O)C1` the remaining binding was 86% (binding, competition with immobilised ligand; 1 µM).
The remaining binding of `C[C@@H]1CCN(c2nccc(-c3cnn4ncccc34)n2)C1` is reported as 71% (binding; 1 µM).
For `FC(F)(F)Oc1cccc(-c2cnc3ccc(-c4ccncc4)nn23)c1`, the remaining binding was 74% (cell-free assay, competition with immobilised ligand; 5 µM).
With `CCCOc1ccc([C@@H]2[C@@H](C(=O)O)[C@H](c3ccc4c(c3)OCO4)CN2CC(=O)Nc2c(CC)cccc2CC)cc1` the remaining binding was 98% (cell-free assay, competition with immobilised ligand; 1 µM).
`CNC(=O)[C@@H]1CC[C@@H](n2c(-c3ccc4cnccc4c3)nc3ccc(C(=O)NCc4cccc(C(N)=O)c4)cc32)C1` gave a remaining binding of 100% (binding, competition with immobilised ligand; 1 µM).
With `O=C(c1ccc(Nc2ncc(Cl)c(-c3cc4ccccc4s3)n2)cc1)N1CCC(N2CCCC2)CC1` the remaining binding was 82% (binding, competition with immobilised ligand; 1 µM).
For `c1cnn2ncc(-c3ccnc(N4CCC45COC5)n3)c2c1`, the remaining binding was 77% (binding; 1 µM).
The remaining binding of `CCC(=N\O)/C(C)=C/c1ccc(F)cc1` is reported as 85% (cell-free assay, competition with immobilised ligand; 1 µM).
For `O=C(NCCCN1CCOCC1)c1ccc(Nc2ncc(Cl)c(-c3ccc(Cl)s3)n2)cc1`, the remaining binding was 82% (binding, competition with immobilised ligand; 1 µM).
`Cc1cnn2ncc(-c3ccnc(N(C)C)n3)c2c1` gave a remaining binding of 84% (binding; 1 µM).
The remaining binding of `N#Cc1ccc(Nc2ccc3[nH]c(=O)[nH]c3c2)c(Cl)c1` is reported as 100% (cell-free assay, competition with immobilised ligand; 1 µM).
With `CCN1CCN(Cc2ccc(C(=O)Nc3ccc(C)c(Oc4ccc5c(c4)CC(=O)N5)c3)cc2C(F)(F)F)CC1` the remaining binding was 100% (binding, competition with immobilised ligand; 1 µM).
For `CC(C)(O)c1cncc(-c2nc3ccc(F)cc3n2C2CC2)c1`, the remaining binding was 100% (cell-free assay, competition with immobilised ligand; 1 µM).
The remaining binding of `F[C@@H]1CCN(c2nccc(-c3cnn4ncccc34)n2)C1` is reported as 100% (binding; 1 µM).
With `Cn1nc(C(=O)NCc2ccc(C(=O)O)cc2)cc1-c1ccc2[nH]ccc2c1` the remaining binding was 100% (cell-free assay, competition with immobilised ligand; 0.1 µM).
`CN(C)c1nccc(-c2cnc3ncccn23)n1` has a remaining binding of 79% (binding; 1 µM).
`COc1ncc2cc3ccccc3nc2c1C#N` has a remaining binding of 100% (cell-free assay, competition with immobilised ligand; 5 µM).
`O=C(NCC1CCOCC1)c1n[nH]cc1NC(=O)c1c(F)cccc1F` gave a remaining binding of 97% (binding, competition with immobilised ligand; 1 µM).
The remaining binding of `N[C@H]1CCN(c2nccc(-c3cnn4ncccc34)n2)C1` is reported as 98% (binding; 1 µM).
For `O=C(c1ccc(Nc2ncc(Cl)c(-c3ccc(Cl)s3)n2)cc1)N1CCC(N2CCCC2)CC1`, the remaining binding was 87% (binding, competition with immobilised ligand; 1 µM).
For `CN(C)C(=O)Cn1cc(-c2nc(C3(c4ccc(-c5cnc(N)nc5)cc4)CC3)no2)cn1`, the remaining binding was 100% (cell-free assay, competition with immobilised ligand; 1 µM).
For `CN(c1nccc(-c2cnn3ncccc23)n1)C1CC1`, the remaining binding was 100% (binding; 1 µM).
The remaining binding of `NC(=O)c1nc(Nc2ccccc2)sc1NC(=O)C1CCCCC1` is reported as 2.7% (cell-free assay, competition with immobilised ligand; 10 µM).
